From ChEMBL document CHEMBL1127029, “Synthesis and evaluation of 2-pyridinone derivatives as specific HIV-1 reverse transcriptase inhibitors. 3. Pyridyl and phenyl analogs of 3-aminopyridin-2(1H)-one” (J Med Chem, 1993)
Where a name gives a salt, the structure may show the parent alone.

biological target: Human immunodeficiency virus type 1 reverse transcriptase (Human immunodeficiency virus 1, UniProt Q72547); test: In vitro inhibitory concentration against HIV-1 reverse transcriptase using rC-dG template primer; settings: not given

Row | SMILES | IC50 [nM]
1 | CCc1cc(CNc2cc(CC)c(C)nc2O)c(O)nc1C | 91
2 | CCc1cc(NCc2nc3c(cc2OC)CCCC3)c(O)nc1C | 47
3 | CCc1cc(NCc2nc3c(cc2OC)CCC3)c(O)nc1C | 40
4 | CCc1cc(NCc2ccccc2[N+](=O)[O-])c(=O)[nH]c1C | 530
5 | CCc1cc(NCc2ccccc2COC)c(O)nc1C | 35500
6 | CCc1cc(NCc2ccccc2OC)c(O)nc1C | 265
7 | CCc1cc(NCc2cc3c(cc2OC)CCC3)c(=O)[nH]c1C | 40
8 | CCc1cc(NCc2nc(CC)c(C)cc2OC)c(O)nc1C | 70
9 | CCc1cc(NCc2ncccc2OC)c(=O)[nH]c1C | 1550
10 | CCOCn1c(Sc2ccccc2)c(CC)c(=O)[nH]c1=O | 32
11 | CC(C)=CCN1Cc2cccc3[nH]c(=S)n(c23)C[C@@H]1C | 70
12 | CCc1cc(NCc2cnccc2OC)c(=O)[nH]c1C | 10000
13 | CCc1ccc(OC)c(CNc2cc(CC)c(C)nc2O)c1 | 32
14 | CCc1cc(CCc2cc(CC)c(C)nc2OC)c(O)nc1C | 65
15 | CCc1ccc(CNc2cc(CC)c(C)nc2O)c(OC)c1 | 510
16 | CCc1cc(NCc2ccccc2N)c(O)nc1C | 28000
17 | CCc1cc(NCc2ccccc2C(F)(F)F)c(=O)[nH]c1C | 12500
18 | CCc1ccccc1CNc1cc(CC)c(C)[nH]c1=O | 6900
19 | CCc1cc(NCc2cc(C)c(C)cc2OC)c(O)nc1C | 8
20 | CCc1cc(CCc2nc3ccccc3o2)c(O)nc1C | 20
21 | CCc1cc(CNc2cc(CC)c(C)[nH]c2=O)c(OC)cc1C | 33

Row | SMILES | IC50 [nM]
22 | CCc1cc(CCc2cc(CC)c(C)nc2O)c(O)nc1C | 400
23 | CCc1cc(NCc2cc3c(nc2OC)CCCC3)c(O)nc1C | 35
24 | CCc1cc(NCc2cc(C)c(C)nc2OC)c(O)nc1C | 9
25 | CCc1cc(NCc2cccc(C)c2OC)c(O)nc1C | 3800
26 | CCc1cc(NCc2cc3ccccc3nc2OC)c(O)nc1C | 34
27 | CCc1cc(NCc2ccncc2OC)c(=O)[nH]c1C | 110000
28 | CCOc1ccccc1CNc1cc(CC)c(C)nc1O | 350
29 | CCc1cc(NCc2ccccc2C#N)c(=O)[nH]c1C | 790
30 | CCc1cc(NCc2ccccc2O)c(=O)[nH]c1C | 4600
31 | CCc1cc(NCc2cccnc2OC)c(O)nc1C | 680
32 | CCc1cc(NCc2nc(C)c(C)cc2OC)c(O)nc1C | 70
33 | CCc1cc(NCc2ccc(OC)cc2)c(O)nc1C | 7500
34 | CCc1cc(NCc2ccccc2Cl)c(O)nc1C | 1450
35 | CCc1cc(NCc2ccccc2C)c(O)nc1C | 2200
36 | CCc1cc(NCc2cccc(OC)c2)c(=O)[nH]c1C | 1250
37 | CCc1cc(NCc2cc(CC)c(C)nc2OC)c(O)nc1C | 19
38 | CCc1cc(NCc2c(C)cccc2OC)c(=O)[nH]c1C | 1300
39 | CCc1cc(NCc2ccccc2F)c(O)nc1C | 1400
40 | CCc1cc(NCc2ccccc2SC)c(=O)[nH]c1C | 1500
41 | CCc1cc(NCc2ccc(C)cc2OC)c(O)nc1C | 32
42 | CCc1cc(NCc2cc(C)ccc2OC)c(O)nc1C | 23

tested on: MT4; test: Cell culture inhibitory concentration against spread of HIV-I infection in MT-4 cells was determined; assay type: functional; settings: Homo sapiens, read-out: CIC95
Method in brief: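 Spread of HIV-1 infection in MT-4 cell culture; the read-out is HIV-1 p24 core antigen by ELISA. The value is the lowest concentration giving ≥95% inhibition of infection spread (CIC95).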

Row | SMILES | IC95 [nM]
43 | CCc1cc(NCc2ccccc2OC)c(O)nc1C | 400
44 | CCOCn1c(Sc2ccccc2)c(CC)c(=O)[nH]c1=O | 100
45 | CC(C)=CCN1Cc2cccc3[nH]c(=S)n(c23)C[C@@H]1C | 200
46 | CCc1cc(NCc2cc(C)c(C)cc2OC)c(O)nc1C | 13
47 | CCc1cc(NCc2cc(C)c(C)nc2OC)c(O)nc1C | 50
48 | CCc1cc(NCc2cccnc2OC)c(O)nc1C | 800
49 | CCc1cc(NCc2nc(C)c(C)cc2OC)c(O)nc1C | 100
50 | CCc1cc(NCc2cc(CC)c(C)nc2OC)c(O)nc1C | 13
51 | CCNc1cccnc1N1CCN(C(=O)c2cc3cc(OC)ccc3[nH]2)CC1 [ATEVIRDINE MESYLATE] | 1500
52 | CCc1cc(NCc2nc3c(Cl)ccc(Cl)c3o2)c(O)nc1C [L-697661] | 50
53 | Cc1ccnc2c1NC(=O)c1cccnc1N2C1CC1 [NEVIRAPINE] | 100
